ChEMBL document CHEMBL4024768, “Discovery and Optimization of Thiazolidinyl and Pyrrolidinyl Derivatives as Inhaled PDE4 Inhibitors for Respiratory Diseases” (J Med Chem, 2017)

Tests used:
[1] = Drug level in human hepatocytes treated with 3, 5-Dichloro-4-((S)-2-(3-(cyclopropylmethoxy)-4-(difluoromethoxy)phenyl)-2-((S)-3-(3-(dimethylcarbamoyl)-phenylsulfonyl)thiazolidine-2-carbonyloxy)ethyl)pyridine 1-Oxide at 10 uM after 60 mins by LC-MS/MS analysis; assay type: ADME, cell-based, Hepatocyte; conditions: 1 h
Procedure, shortened: (§1)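 Pooled mixed-sex cryopreserved human hepatocytes (1 million cells/mL) in Leibovitz L-15 at 37 °C, compound at 10 μM in duplicate. Sampled at 0 and 60 min. Protein-free supernatant evaporated under nitrogen, reconstituted in mobile phase and analysed by LC−MS/MS. Cell-free medium incubation for 60 min as control.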

[2] = Drug level in human hepatocytes treated with 3, 5 -Dichloro-4-( (S)-2-(3 -(cyclopropylmethoxy)-4-(difluoromethoxy)phenyl)-2-(((S)-1-((3- (dimethylcarbamoyl)-phenyl)sulfonyl)pyrrolidine-2-carbonyl)oxy)ethyl)pyridine 1-Oxide at 10 uM after 60 mins by LC-MS/MS analysis; assay type: ADME, cell-based, Hepatocyte; conditions: 1 h; procedure, shortened: as §1
[3] = Inhibition of PDE4 in human PBMC assessed as reduction in LPS-induced TNFalpha release after 18 hrs by quantitative ELISA
[4] = Inhibition of PDE4 in human U937 cell lysates assessed as residual cAMP after 2.5 mins by LANCE assay

With [O-][n+]1cc(Cl)c(C[C@H](O)c2ccc(OC(F)F)c(OCC3CC3)c2)c(Cl)c1 the Drug metabolism [1] was “Metabolite_Detected”, the Drug metabolism [2] was “Metabolite_Detected” and the IC50 [3] was 480 nM.

For CN(C)C(=O)c1cccc(S(=O)(=O)N2CCS[C@H]2C(=O)O[C@@H](Cc2c(Cl)c[n+]([O-])cc2Cl)c2ccc(OC(F)F)c(O)c2)c1 (relative stereo), the Drug metabolism [1] was “Metabolite_Detected”, the IC50 [4] was 0.183 to 1.95 nM and the IC50 [3] was 1.95 nM.

For CN(C)C(=O)c1cccc(S(=O)(=O)N2CCC[C@H]2C(=O)O)c1, the Drug metabolism [2] was “Metabolite_Detected” and the IC50 [3] was > 1000 nM.
